Active and inactive are the calls of the source. The calls are words filed in the database; no cut-off is given here.
How the values were obtained:
Calvarial osteoblast [1] = assay: Induction of osteoblast differentiation in mouse calvarial osteoblast assessed as increase in ALP activity using PNPP as substrate at 1 pM incubated for 48 hrs by spectrophotometric analysis; assay type: functional, cell-based
[2] = Acute toxicity in Swiss albino mouse assessed as relative brain weight at 5 mg/kg, po measured after 7 days (reference value: 1.63 +/- 0.13 %); assay type: organism-based; conditions: in vivo, 168 h, time 7 day
[3] = Acute toxicity in Swiss albino mouse assessed as reduced GSH level at 1000 mg/kg, po measured after 7 days (reference value: 18.20 +/- 1.56 ug/mg of protein); assay type: organism-based; conditions: in vivo, 168 h, time 7 day
[4] = Acute toxicity in Swiss albino mouse assessed as body weight at 300 mg/kg, po measured on day 7 (reference value: 22.75 +/- 0.38 g); assay type: organism-based; conditions: in vivo, 168 h, time 7 day
[5] = Acute toxicity in Swiss albino mouse assessed as body weight at 300 mg/kg, po observed on day 1 (reference value: 20.38 +/- 0.24 g); assay type: organism-based; conditions: in vivo, 24 h, time 1 day
Calvarial osteoblast [6] = assay: Induction of osteoblast differentiation in mouse calvarial osteoblast assessed as increase in ERalpha expression at 1 pM incubated for 48 hrs by Western blot analysis; assay type: functional, cell-based
Summary of the method: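 Calvarial osteoblasts at 60–70% confluence were treated ± compound for 48 h, with 100 pM E2 as positive control. Lysates (30 µg protein) were resolved on 10% SDS-PAGE, transferred to PVDF and probed for ER-α and ER-β with HRP secondaries and ECL detection. Bands were quantified by densitometry normalized to β-actin.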

[7] = Acute toxicity in Swiss albino mouse assessed as observational changes at 5 to 1000 mg/kg, po measured after 7 days; assay type: organism-based; conditions: in vivo, 168 h, dose 5-1000 mg/kg, time 7 day
Summary of the method: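 Acute oral toxicity per OECD guidelines 420, 423 and 425. Swiss albino mice received a single oral dose at 5, 50, 300 or 1000 mg kg1 body weight, with vehicle controls. Animals were watched for morbidity, mortality and observational changes over 7 days. Tail-vein blood was then taken for hematology and serum biochemistry. Organs were inspected at sacrifice. n = 6 per group.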

[8] = Acute toxicity in Swiss albino mouse assessed as body weight at 1000 mg/kg, po observed on day 1 (reference value: 20.38 +/- 0.24 g); assay type: organism-based; conditions: in vivo, 24 h, time 1 day
[9] = Acute toxicity in Swiss albino mouse assessed as relative liver weight at 50 mg/kg, po measured after 7 days (reference value: 6.81 +/- 2.14 %); assay type: organism-based; conditions: in vivo, 168 h, time 7 day
[10] = Acute toxicity in Swiss albino mouse assessed as relative lung weight at 300 mg/kg, po measured after 7 days (reference value: 0.70 +/- 0.08 %); assay type: organism-based; conditions: in vivo, 168 h, time 7 day
[11] = Acute toxicity in Swiss albino mouse assessed as WBC count per thousand/mm3 at 5 mg/kg, po measured after 7 days (reference value: 6.84 +/- 0.83 /mm3); assay type: organism-based; conditions: in vivo, 168 h, time 7 day
[12] = Elimination rate constant in Sprague-Dawley rat at 1 mg/kg, iv measured upto 24 hrs by LC-MS/MS analysis; assay type: ADME, organism-based; conditions: in vivo
[13] = Acute toxicity in Swiss albino mouse assessed as absolute liver weight at 50 mg/kg, po measured after 7 days (reference value: 1.11 +/- 0.04 g); assay type: organism-based; conditions: in vivo, 168 h, time 7 day
Mus musculus = assay: In vivo osteogenic activity in ovariectomized BALB/c mouse assessed as decrease in serum CTx at 1 to 10 mg/kg, po via gavage administered for 30 days; assay type: functional, organism-based; conditions: dose 1-10 mg/kg, time 30.0 day
Summary of the method: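 Eight-week-old female balb/c mice were ovariectomized and dosed once daily by oral gavage at 1 or 10 mg kg-1 in vehicle (gum acacia in water) for 30 days; sham and Ovx vehicle groups served as controls. Serum CTx and osteocalcin were assayed in duplicate. n = 10 per group; mean ± SEM.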

[14] = Half life in Sprague-Dawley rat at 1 mg/kg, po measured upto 24 hrs by LC-MS/MS analysis; assay type: ADME, organism-based; conditions: in vivo
Summary of the method: (§1)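 Female Sprague-Dawley rats (n = 4), fasted overnight 12–14 h, dosed orally at 1 mg kg-1 as a 0.25% CMC suspension and fed 3 h post-dose. Retro-orbital blood was taken from 0.25 to 24 h. Plasma was hexane-extracted and assayed by LC-MS/MS. Cmax and Tmax were read from the data; other parameters came from non-compartmental analysis. Mean ± S.D.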

[15] = Acute toxicity in Swiss albino mouse assessed as basophil count at 50 mg/kg, po measured after 7 days (reference value: 1.50 +/- 0.29 %); assay type: organism-based; conditions: in vivo, 168 h, time 7 day
[16] = Acute toxicity in Swiss albino mouse assessed as basophil count at 1000 mg/kg, po measured after 7 days (reference value: 1.50 +/- 0.29 %); assay type: organism-based; conditions: in vivo, 168 h, time 7 day
[17] = Acute toxicity in Swiss albino mouse assessed as relative spleen weight at 5 mg/kg, po measured after 7 days (reference value: 0.73 +/- 0.14 %); assay type: organism-based; conditions: in vivo, 168 h, time 7 day
[18] = Acute toxicity in Swiss albino mouse assessed as SGOT level at 50 mg/kg, po measured after 7 days (reference value: 31.99 +/- 3.37 U/L); assay type: organism-based; conditions: in vivo, 168 h, time 7 day
[19] = Acute toxicity in Swiss albino mouse assessed as absolute uterus weight at 50 mg/kg, po measured after 7 days (reference value: 0.27+/- 0.07 g); assay type: organism-based; conditions: in vivo, 168 h, time 7 day
[20] = Volume of distribution in Sprague-Dawley rat at 1 mg/kg, po measured upto 24 hrs by LC-MS/MS analysis; assay type: ADME, organism-based; conditions: in vivo; summary of the method: as §1
[21] = Volume of distribution in Sprague-Dawley rat at 1 mg/kg, iv measured upto 24 hrs by LC-MS/MS analysis; assay type: ADME, organism-based; conditions: in vivo
[22] = Acute toxicity in Swiss albino mouse assessed as absolute liver weight at 1000 mg/kg, po measured after 7 days (reference value: 1.11 +/- 0.04 g); assay type: organism-based; conditions: in vivo, 168 h, time 7 day

Which results are given for `CCCCN(C)C(=O)CCCCOc1ccc([C@H]2c3ccc(OC)cc3OC(C)(C)[C@@H]2c2ccccc2)cc1`?
Activity (Calvarial osteoblast [1]): Active; Activity [2]: 1.46%; Activity [3]: 13.98 µg/mg; Activity [4]: 23.31 g; Activity [5]: 19.61 g; Activity (Calvarial osteoblast [6]): inactive; Activity [7]: Non-Toxic; Activity [8]: 18.42 g; Activity [9]: 5.17%; Activity [10]: 0.73%; Activity [11]: 6.1 10^3/mm3; k el at 24 h [12]: 5.47e-05 s⁻¹; Activity [13]: 1.23 g; Activity (Mus musculus): Active; half-life [14]: 3.62 h; Activity [15]: 0.5%; Activity [16]: 1.75%; Activity [17]: 0.46%; Activity [18]: 40.13 U/L; Activity [19]: 0.24 g; Vd [20]: 5.822 L/kg; Vd [21]: 5.61 L/kg; Activity [22]: 1.07 g

— ChEMBL document CHEMBL4680077, “Differentiation of skeletal osteogenic progenitor cells to osteoblasts with 3,4-diarylbenzopyran based amide derivatives: Novel osteogenic agents” (Eur J Med Chem, 2016)
